Source: PubChem BioAssay
A selection: hits, their analogues and other compounds. The true share with any hit is near 2.2%.
Jurkat NFkB inh = inhibitors of induced NF-kB luciferase reporter, primary screen, TCR NF-kB activation inhibitor project, cell-based, luminescence, uHTS. Jurkat, PMA/ionomycin-induced NF-kB luciferase reporter. inhibition, % at 4 µM. 330,000 compounds, 0.53% hits; in the data active means inhibition above about 50%
miR122 inh = miR-122 Renilla sensor signal increase in Huh7, primary screen, miR-122 inhibitor project, cell-based, single point, plate reader; Huh7 miR-122 Renilla luciferase sensor, 48 h; neutral wells = 0, positive control = 100; AID 602342, 2012; activation (reporter increase), % at 12.5 µM; 340,000 compounds, 0.3% hits;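 active means mean replicate activation score at least 90 and every replicate individually at or above 90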;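 further: higher luciferase means less miR-122 activity so hits act as miR-122 inhibitors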
697 NFkB inh = inhibitors of PMA/ionomycin-induced NF-kB reporter, 697 cells, primary screen, B-cell NF-kB inhibitor project, cell-based, luminescence, uHTS. 697 B-cell NF-kB luciferase reporter, 16 h. inhibition, % at 4 µM. 330,000 compounds, 0.33% hits; in the data active means inhibition above about 35%
NR2E3 ag-1 = NR2E3 agonists in two-hybrid cells, primary screen, cell-based, luminescence, CHO-S, Gal4-NCOR/VP16-NR2E3; Photoreceptor-specific nuclear receptor (Homo sapiens), Q9Y5X4; luciferase; inhibition of corepressor binding, % at 3.98 µM; 360,000 compounds, 0.35% hits; AID 602229, 2012;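 active means inhibition above the mean of all tested compounds plus 3 SD, cut at about 70% in these data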;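 further: 0% = DMSO with NR2E3 transfected cells and 100% = cells lacking NR2E3 construct; higher means lower luciferase signal from less NR2E3 corepressor binding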
Target sequence (Q9Y5X4 whole entry, looked up, the tested form may be a part): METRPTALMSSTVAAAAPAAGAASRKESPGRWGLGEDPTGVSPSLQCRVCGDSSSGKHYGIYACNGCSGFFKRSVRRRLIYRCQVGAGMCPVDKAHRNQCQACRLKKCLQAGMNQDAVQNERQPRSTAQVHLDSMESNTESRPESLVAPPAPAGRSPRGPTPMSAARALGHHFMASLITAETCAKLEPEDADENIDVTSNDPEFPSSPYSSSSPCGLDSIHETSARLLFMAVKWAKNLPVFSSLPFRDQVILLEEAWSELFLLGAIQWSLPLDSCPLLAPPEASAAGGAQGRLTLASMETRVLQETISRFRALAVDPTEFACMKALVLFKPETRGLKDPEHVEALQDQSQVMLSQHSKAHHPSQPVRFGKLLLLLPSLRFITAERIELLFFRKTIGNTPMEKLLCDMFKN
NR2E3 ag-2 = inhibitors of NR2E3-RetCOR corepressor binding, primary screen, NR2E3 agonist project, biochemical, TR-FRET, GST-NR2E3, biotin-RetCOR; Photoreceptor-specific nuclear receptor (Homo sapiens), Q9Y5X4; 1536-well; inhibition of corepressor binding, % at 4.78 µM; 320,000 compounds, 0.12% hits;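 active means percent inhibition above the cutoff of mean plus 3 SD of all tested compounds, set per screening campaign, cut at about 20% in these data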;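 further: 0% = DMSO wells and 100% = biotin wells as full block of FRET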
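System: GST-tagged NR2E3 plus biotinylated RetCOR corepressor; Buffer or medium: pH 7.5 Tris-based buffer; Probe or stimulus: RetCOR corepressor, biotinylated, 7 nM; Doses: compound at 4.8 µM, single dose; Schedule: 5 h incubation at 4 °C; Technique: time-resolved FRET; Evaluation: percent inhibition of TR-FRET ratio; Replication: one well per compound, singlicate testing.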
FGF22 binding = binders of human FGF22 protein, primary screen, FGF22 synaptogenesis inhibitor project, biophysical, thermal shift, single point; activity (Tm shift, normalised), % at 9.99 µM; Fibroblast growth factor 22 (Homo sapiens), Q9HCT0; recombinant FGF22 thermal shift, SYPRO orange fluorescence; percent of sucrose octasulfate shift, DMSO zero; 340,000 compounds, 1.5% hits;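 active means mean Tm shift, scaled 0 neutral to 100 positive control, at about 1.3% or above, every replicate too, limit read from the data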
Target sequence (Q9HCT0 whole entry, looked up): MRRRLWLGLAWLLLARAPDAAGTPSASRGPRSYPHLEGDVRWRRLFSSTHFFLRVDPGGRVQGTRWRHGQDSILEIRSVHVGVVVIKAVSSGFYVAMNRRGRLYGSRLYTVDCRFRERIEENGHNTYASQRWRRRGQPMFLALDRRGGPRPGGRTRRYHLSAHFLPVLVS
NR2E3 ag confirm = NR2E3 agonist confirmation in cells, cell-based, luminescence, CHO-S two-hybrid. shares compounds with NR2E3 ag-1. CHO-S mammalian two-hybrid NR2E3-NCOR, luciferase luminescence. inhibition, % at 3.98 µM. 2,300 compounds, 51% hits;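 active means average inhibition above a cutoff equal to the mean inhibition of all tested compounds plus one SD, cut at about 70% in these data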;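 further: 0% = DMSO in NR2E3 cells and 100% = DMSO in cells lacking NR2E3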
GAL4-VP16 luc = GAL4-VP16 reporter modulators, confirmation, counter-screen for NR2E3 agonist project, cell-based, luminescence, CHO-S, high throughput. shares compounds with NR2E3 ag-1. CHO-S GAL4-VP16 luciferase reporter. inhibition, % at 3.98 µM. 2,300 compounds, 29% hits. AID 624379, 2012;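 active means mean inhibition above a cutoff equal to the average over all tested compounds plus one standard deviation, cut at about 70% in these data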;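 further: luciferase from a UAS reporter driven by GAL4-VP16 transactivation; 0% = DMSO with VP16-transfected cells and 100% = DMSO with cells lacking VP16; higher means less reporter light so more repression of VP16 activity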
* = called active by the depositor; · = no result given; [ ] = another dose, or the depositor's remark.

SMILES	Jurkat NFkB inh	miR122 inh	697 NFkB inh	NR2E3 ag-1	NR2E3 ag-2	FGF22 binding	NR2E3 ag confirm	GAL4-VP16 luc
Cc1ccc(CC(=O)Nc2ccncc2)cc1	33.5	-2.9	-5.5	50.3	1.8	43.6*	66.1	49.9
CN1C(=O)c2cc(NC(=O)Nc3ccccc3F)ccc2OC[C@@H]2O[C@H](CC(=O)NCCc3ccncc3)CC[C@@H]21	·	0.0[16.7 µM]	·	·	·	-0.2	·	·
COC(C(=O)C(O)C(C)O)C1Cc2cc3cc(OC4CC(OC5CC(O)C(O)C(C)O5)C(O)C(C)O4)c(C)c(O)c3c(O)c2C(=O)C1OC1CC(OC2CC(OC3CC(O)C(OC)C(C)O3)C(O)C(C)O2)C(O)C(C)O1 (centres undefined)	·	-7.8	·	96.1*	·	-1.1	92.8*	74.9*
Cc1ccc([C@H]2C(C(=O)O)=CC[C@@H](c3ccc(Cl)cc3)N2S(=O)(=O)c2ccccc2C)cc1	-1.8	-1.6	5.0	48.0	·	·	27.6	30.7
Cc1nc(N/N=C/c2cccc(F)c2)cc(N2CCOCC2)n1	-6.7	-14.4	6.1	49.3	2.1	-0.1	20.9	13.4
COc1ccc(-c2cnc3c(c2)C(=O)N([C@H](C)CO)C[C@@H](C)[C@@H](CN(C)S(C)(=O)=O)O3)cc1	·	35.1[16.7 µM]	·	·	·	-0.3	·	·
COCC(=O)Nc1cccc(-c2ccc3nncn3n2)c1	18.8	-10.1	-0.7	-3.1	2.9	0.0	·	·
C[C@H](CO)N1C[C@H](C)[C@H](CN(C)Cc2ccc3c(c2)OCO3)Oc2c(NC(=O)Nc3ccc(C(F)(F)F)cc3)cccc2C1=O	·	9.9[16.7 µM]	·	·	·	-0.1	·	·
c1ccc2c(c1)oc1c(NCc3ccc4c(c3)OCO4)ncnc12	-0.9	-9.0	2.9	72.8*	0.6	·	89.7*	75.3*
COc1cc2cc(C(=O)Nc3ccc4c(c3)OCCO4)[nH]c2cc1OC	11.8	-1.5	-58.2	56.7	2.7	0.0	33.6	-4.2
C=CCN1C(=O)S/C(=C/c2ccc(Sc3nc4ccccc4[nH]3)o2)C1=O	30.1	-13.3	-51.9	49.9	-1.6	·	81.2*	68.8
COc1ccc(S(=O)(=O)Nc2ccc(Cc3ccncc3)cc2)cc1OC	24.6	27.4	-11.6	60.9	0.7	-0.1	71.6*	66.9
OCC1OC(n2cnc3c(NCc4ccccc4O)ncnc32)C(O)C1O (centres undefined)	·	571.6*	·	71.6*	·	0.2	51.4	48.7
CCCNc1ccc(C(=O)OCC)cc1[N+](=O)[O-]	-43.7	6.3	-42.1	-47.0	5.0	0.1	·	·
COc1ccc2c3c([nH]c2c1)[C@H](CO)N(C(=O)c1ccccn1)CC31CN(C(=O)C2CCCCC2)C1	·	·	·	·	·	-0.1	·	·
NNC(=O)c1cnn(Cc2ccccc2)c1N	2.6	5.6	23.8	56.6	2.8	·	-16.5	0.8
COc1ccc(N=C2C(=Nc3ccc(OC)cc3)N(c3ccccc3)C(=S)N2C(=O)c2ccc(Cl)cc2)cc1	-25.7	-11.9	-0.9	-123.9	0.0	·	·	·
C[C@H]1CCCCO[C@H](CN(C)Cc2ccc(C(=O)O)cc2)[C@@H](C)CN([C@@H](C)CO)C(=O)c2cc(NC(=O)Cc3ccccc3)ccc2O1	·	-1.3[16.7 µM]	·	·	·	0.2	·	·
COc1ccc(-n2ncc3c(N(C)C4CCCCC4)ncnc32)cc1	-5.0	-2.0	-162.1	79.2*	8.7	-0.2	60.5	37.5
CCNC(=O)C[C@H]1CC[C@@H]2[C@H](COc3ccc(NC(=O)c4ccc(C(F)(F)F)cc4)cc3C(=O)N2C)O1	·	-0.3[16.7 µM]	·	·	·	·	·	·
N#CC1=C(N)Oc2cc(N)ccc2C1c1cccnc1 (centres undefined)	14.0	·	-7.0	6.5	-0.4	·	·	·
CC(=O)N1c2ccc(S(=O)(=O)NCCc3ccccc3)cc2CC1C (centres undefined)	11.9	153.0*	1.4	72.9*	-0.8	-0.2	54.9	50.2
CC(C)Cn1c(N)c(C(=O)COC(=O)CC23CC4CC(CC(C4)C2)C3)c(=O)n(C)c1=O	47.0	-8.4	-14.9	93.6*	3.1	·	93.4*	76.4*
Cc1noc(C)c1S(=O)(=O)Nc1cccc2c1O[C@H](CN(C)C(=O)Nc1ccccc1)[C@H](C)CN([C@H](C)CO)C2=O	·	-6.9[16.7 µM]	·	·	·	-0.6	·	·
OC[C@H]1[C@@H](c2ccc(C#Cc3cccnc3)cc2)[C@@H]2CN(Cc3ccccc3F)CCCCN12	·	-4.9[16.7 µM]	·	·	·	-0.3	·	·
SMILES	Jurkat NFkB inh	miR122 inh	697 NFkB inh	NR2E3 ag-1	NR2E3 ag-2	FGF22 binding	NR2E3 ag confirm	GAL4-VP16 luc
Cc1ccc(C(=O)N/C(=C\c2cccc([N+](=O)[O-])c2)C(=O)Nc2cccc(C(=O)O)c2)cc1	11.1	·	3.0	5.8	5.2	-0.1	·	·
O=C(Cc1ccccc1)N1CC[C@@H]2[C@H](CO)Nc3ccc(Br)cc3[C@@H]21	·	67.9[16.7 µM]	·	·	·	0.0	·	·
CCCC#Cc1cnc2c(c1)C(=O)N([C@@H](C)CO)C[C@H](C)[C@@H](CN(C)C(=O)c1cccnc1)O2	·	-6.0[16.7 µM]	·	·	·	·	·	·
C1CCC(c2nn3c(-c4n[nH]c5c4CCC5)nnc3s2)CC1	-3.6	-8.2	-4.6	-4.0	5.0	·	·	·
C[C@@H]1CCCCO[C@@H](CN(C)C(=O)CCCN(C)C)[C@H](C)CN([C@H](C)CO)C(=O)c2cc(NC(=O)Nc3ccc(F)cc3)ccc2O1	·	-1.1[16.7 µM]	·	·	·	·	·	·
COc1ccc(Oc2nc(-c3ccccn3)ncc2OC)cc1	4.7	·	11.4	73.2*	1.4	0.4	20.9	-25.7
COc1ccc(-c2cnc3c(c2)C(=O)N([C@H](C)CO)C[C@H](C)[C@H](CN(C)C(=O)Nc2ccc(F)cc2)O3)cc1	·	-4.3[16.7 µM]	·	·	·	-0.3	·	·
CC(/C=C/c1ccco1)=N/NC(=O)OC(C)(C)C	-22.5	·	-15.3	-44.5	-0.9	0.1	·	·
CCC(=O)N(C)C[C@H]1Oc2cc(-c3ccc(C)cc3)ccc2S(=O)(=O)N([C@H](C)CO)C[C@H]1C	·	-19.0[16.7 µM]	·	·	·	-0.1	·	·
Cc1csc(NC(=O)CSCC(=O)O)c1-c1nc2ccccc2s1	-4.8	·	11.7	49.6	3.2	-0.4	67.6	29.6
O=C(C(=Cc1ccccc1)CN1CCCCC1)c1ccccc1	·	·	·	93.3*	·	-0.5	101.1*	46.9
Cc1cc(C(C)(C)C)cc(S(=O)(=O)Nc2cccc(C(=O)O)c2)c1C	11.3	29.0	19.4	6.3	0.6	0.6	·	·
